# Experimental data: ChEMBL document CHEMBL1129944, “[[(Arylpiperazinyl)alkyl]thio]thieno[2,3-d]pyrimidinone derivatives as high-affinity, selective 5-HT1A receptor ligands” (J Med Chem, 1997)
# Experiments:
# [1] = biological target: D(1A) dopamine receptor (Rattus norvegicus, UniProt P18901); assay: In vitro inhibitory concentration against radioligand [3H]SCH-23390 binding to Dopamine receptor D1 in rat striatal membrane; type: cell membranes, Striatum
# How it was run: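 Rat striatal membranes were incubated in 50 mM Tris-HCl pH 7.1 containing 10 μM pargyline, 120 mM NaCl, 5 mM KCl, 2 mM CaCl2, 1 mM MgCl2 and 0.1% ascorbic acid. [3H]SCH23390 0.4 nM final, 15 min at 37 °C; nonspecific binding with (-)-cis-flupentixol 10 μM. Filtered and counted; IC50 by curve analysis.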
# [2] = biological target: D(2) dopamine receptor (Rattus norvegicus, UniProt P61169); assay: In vitro inhibitory concentration against radioligand [3H]spiperone binding to Dopamine receptor D2 in rat striatal membrane; type: cell membranes, Striatum
# How it was run: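 Rat striatum was used, with incubation buffer 50 mM Tris-HCl pH 7.1 plus pargyline 10 μM, NaCl 120 mM, KCl 5 mM, CaCl2 2 mM, MgCl2 1 mM and 0.1% ascorbic acid. [3H]spiperone 0.2 nM final, 15 min at 37 °C; (-)sulpiride 100 μM defined nonspecific binding. GF/B filtration, scintillation counting, IC50 from fitted curves.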
# [3] = biological target: 5-hydroxytryptamine receptor 2A (Rattus norvegicus, UniProt P14842); assay: In vitro inhibitory concentration against radioligand [3H]ketanserin binding to 5-hydroxytryptamine 2A receptor in rat cortical membrane; type: cell membranes
# Chain of 5-hydroxytryptamine receptor 2A (P14842 whole entry): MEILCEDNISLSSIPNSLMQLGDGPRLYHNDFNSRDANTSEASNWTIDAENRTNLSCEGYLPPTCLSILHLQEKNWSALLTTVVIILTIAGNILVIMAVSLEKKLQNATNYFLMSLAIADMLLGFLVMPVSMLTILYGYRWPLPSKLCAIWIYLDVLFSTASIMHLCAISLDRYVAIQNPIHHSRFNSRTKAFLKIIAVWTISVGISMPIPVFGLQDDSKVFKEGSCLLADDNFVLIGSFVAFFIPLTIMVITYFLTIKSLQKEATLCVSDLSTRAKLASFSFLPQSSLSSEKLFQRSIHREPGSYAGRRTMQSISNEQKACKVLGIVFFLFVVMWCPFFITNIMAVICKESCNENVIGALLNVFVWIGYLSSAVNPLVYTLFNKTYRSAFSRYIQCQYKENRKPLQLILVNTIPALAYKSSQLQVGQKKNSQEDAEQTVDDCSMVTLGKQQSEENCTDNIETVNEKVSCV
# How it was run: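 Cortex from male rats (~150 g) was washed in Tris-HCl pH 7.4 and incubated in 50 mM Tris-HCl pH 7.7. [3H]ketanserin 0.7 nM final, 15 min at 37 °C; nonspecific binding with methysergide. Filtration and scintillation counting; concentration inhibiting binding by 50% derived from dose-inhibition curves.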
# [4] = biological target: T1, Serotonin 3 (5-HT3) receptor (Rattus norvegicus, UniProt P35563+Q9JJ16); assay: In vitro inhibitory concentration against radioligand [3H]BRL-43694 binding to 5-hydroxytryptamine 3 receptor in rat cortical membrane; type: cell membranes
# T1 sequence (P35563 whole entry): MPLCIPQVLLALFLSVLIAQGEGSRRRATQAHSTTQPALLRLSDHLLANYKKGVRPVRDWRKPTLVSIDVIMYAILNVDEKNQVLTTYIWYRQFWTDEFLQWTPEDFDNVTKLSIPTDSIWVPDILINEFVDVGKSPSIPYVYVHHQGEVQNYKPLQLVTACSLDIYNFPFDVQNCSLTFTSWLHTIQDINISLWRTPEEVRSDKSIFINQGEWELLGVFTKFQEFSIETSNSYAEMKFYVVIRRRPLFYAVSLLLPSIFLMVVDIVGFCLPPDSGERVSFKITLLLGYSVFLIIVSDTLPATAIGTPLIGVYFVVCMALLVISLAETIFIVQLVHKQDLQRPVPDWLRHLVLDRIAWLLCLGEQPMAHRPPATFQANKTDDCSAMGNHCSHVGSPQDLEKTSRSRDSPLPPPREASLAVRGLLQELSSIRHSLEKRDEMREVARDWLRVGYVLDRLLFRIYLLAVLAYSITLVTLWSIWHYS
# T1 sequence (Q9JJ16 whole entry): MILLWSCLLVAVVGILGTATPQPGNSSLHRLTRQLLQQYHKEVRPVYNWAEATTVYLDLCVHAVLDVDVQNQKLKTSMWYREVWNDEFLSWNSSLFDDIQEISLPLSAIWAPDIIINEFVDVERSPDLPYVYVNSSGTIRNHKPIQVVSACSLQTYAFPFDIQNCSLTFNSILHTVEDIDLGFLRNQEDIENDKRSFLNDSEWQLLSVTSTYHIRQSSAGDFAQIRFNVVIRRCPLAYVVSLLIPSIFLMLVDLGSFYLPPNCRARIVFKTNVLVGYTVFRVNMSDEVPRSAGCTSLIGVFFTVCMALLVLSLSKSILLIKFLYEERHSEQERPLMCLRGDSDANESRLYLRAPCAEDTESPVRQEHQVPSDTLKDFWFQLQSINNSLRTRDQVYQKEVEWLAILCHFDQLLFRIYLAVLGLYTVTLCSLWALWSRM
# How it was run: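 Rat cortex was homogenized in 50 mM Hepes-HCl pH 7.5, then incubated in 50 mM Hepes-HCl pH 7.4 with 10 μM pargyline. [3H]-BRL43694 1 nM final, 30 min at 25 °C; nonspecific binding with GR38032 10 μM. Filtration through GF/B, liquid scintillation counting, IC50 from dose-inhibition curves.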
SMILES,IC50 [1],IC50 [2],IC50 [3],IC50 [4]
COc1ccccc1C1CCN(CCCSc2nc3sc(C)c(C)c3c(=O)n2N)CC1,800 nM,100 nM,300 nM,600 nM
Cc1sc2nc(SCCCN3CCN(c4ncccn4)CC3)n(N)c(=O)c2c1C,600 nM,2000 nM,1000 nM,20 nM
COc1ccccc1N1CCN(CCCSc2nc3sc(C)c(C)c3c(=O)n2N)CC1,400 nM,60 nM,300 nM,800 nM
